The results in this text go back to ChEMBL document CHEMBL1145471, “Small molecule regulators of autophagy identified by an image-based high-throughput screen” (Proc Natl Acad Sci U S A, 2007).

What all share (assay type): functional
For assay [1], the system named is H4. Description: Increase in light chain 3-GFP+ autophagosome vesicle area per cell in human H4 cells at 6.2 uM after 24 hrs by high throughput fluorescence microscopy relative to control. Put shortly:
(§1)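 H4 cells stably expressing LC3-GFP, seeded in 96-well plates and exposed to compound for 24 h; screening concentrations were 3–12 μM, with rapamycin 0.22 μM and bafilomycin A1 0.40 μM. Cells fixed in 4% paraformaldehyde and stained with 3 μg/ml DAPI. Number, size and intensity of LC3-GFP spots measured by high-throughput fluorescence microscopy and expressed as percent of DMSO-treated wells. Rapamycin was the positive control. Triplicate wells, mean ± SD; experiments repeated three times.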

Assay [2] relates to H4. Description: Decrease in FYVE-RFP+ vesicle intensity per cell in human H4 cells after 2 hrs relative to control. Details: concentration or dose not given beside the values; scale not given: the % may be the effect or the level left. Summed up:
(§2)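 H4 cells stably expressing FYVE-RFP (H4-FYVE), grown in DMEM with 10% FBS, penicillin/streptomycin and 2 mM L-glutamine at 37°C, 5% CO2, seeded in 96-well plates and exposed to compound. Fixed in 4% paraformaldehyde, nuclei stained with 3 μg/ml DAPI, FYVE-RFP+ vesicles quantified by high-throughput fluorescence microscopy against DMSO control. Triplicate wells, mean ± SD.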

For assay [3], the system named is H4. In words: Increase in light chain 3-GFP+ autophagosome vesicle number per cell in human H4 cells at 6.2 uM after 24 hrs by high throughput fluorescence microscopy relative to control. Put shortly:
(§3)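 H4 cells stably expressing LC3-GFP were grown in DMEM with 10% FBS and 2 mM L-glutamine at 37°C, 5% CO2. They were exposed to each compound for 24 h, with DMSO as negative and rapamycin as positive control. Cells were then fixed in 4% paraformaldehyde and stained with 3 μg/ml DAPI. High-throughput fluorescence imaging scored LC3-GFP spot number, size and intensity, expressed relative to DMSO. Mean ± SD of triplicates; experiments repeated three times.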

Assay [4] relates to H4. In words: Increase in long-lived protein degradation in human H4 cells after 2 hrs relative to control. Further details: concentration or dose not given beside the values.
The subject of assay [5] is H4. In words: Increase in long-lived protein degradation in human H4 cells after 4 hrs relative to control. Details: concentration or dose not given beside the values.
In assay [6] the test system is H4. Description: Increase in light chain 3-GFP+ autophagosome vesicle intensity per cell in human H4 cells at 6.2 uM after 24 hrs by high throughput fluorescence microscopy relative to control. Summed up: as §3
For assay [7], the system named is H4. Description: Increase in long-lived protein degradation in human H4 cells after 24 hrs relative to control. Further details: concentration or dose not given beside the values.
Assay [8] relates to H4. Description: Decrease in FYVE-RFP+ vesicle intensity per cell in human H4 cells after 4 hrs relative to control. Further details: concentration or dose not given beside the values; scale not given: the % may be the effect or the level left. Summed up: as §2
Assay [9] deals with H4. In words: Decrease in FYVE-RFP+ vesicle intensity per cell in human H4 cells after 8 hrs relative to control. Details: concentration or dose not given beside the values; scale not given: the % may be the effect or the level left. Put shortly: as §2
The subject of assay [10] is H4. In words: Increase in long-lived protein degradation in human H4 cells after 1 hr relative to control. Details: concentration or dose not given beside the values.
The test system of assay [11] is H4. Description: Induction of light chain 3-GFP level in human H4 cells at 6.2 uM after 24 hrs by high throughput fluorescence microscopy relative to control. Summed up: (§4)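 H4 cells stably expressing LC3-GFP, grown in DMEM with 10% FBS, penicillin/streptomycin and 2 mM L-glutamine at 37°C, 5% CO2. Cells were seeded in 96-well plates and exposed to library compounds at 3–12 μM for 24 h, then fixed in 4% paraformaldehyde and stained with 3 μg/ml DAPI. LC3-GFP spot number, size and intensity were measured by high-throughput fluorescence microscopy and expressed relative to DMSO. Triplicates, mean ± SD.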

The subject of assay [12] is H4. In words: Increase in light chain 3-GFP+ autophagosome vesicle number per cell in human H4 cells at 6.9 uM after 24 hrs by high throughput fluorescence microscopy relative to control. Put shortly: as §3
Assay [13] deals with H4. In words: Increase in light chain 3-GFP+ autophagosome vesicle area per cell in human H4 cells at 6.9 uM after 24 hrs by high throughput fluorescence microscopy relative to control. Put shortly: as §1
For assay [14], the system named is H4. Description: Induction of light chain 3-GFP level in human H4 cells at 6.9 uM after 24 hrs by high throughput fluorescence microscopy relative to control. Summed up:
as §4

The subject of assay [15] is H4. In words: Increase in light chain 3-GFP+ autophagosome vesicle intensity per cell in human H4 cells at 6.9 uM after 24 hrs by high throughput fluorescence microscopy relative to control. Summed up: as §3
Assay [16] deals with H4. In words: Induction of light chain 3-GFP level in human H4 cells at 5.2 uM after 24 hrs by high throughput fluorescence microscopy relative to control. Summed up:
as §4

Assay [17] concerns H4. Description: Increase in light chain 3-GFP+ autophagosome vesicle area per cell in human H4 cells at 5.2 uM after 24 hrs by high throughput fluorescence microscopy relative to control. Put shortly:
as §1

For assay [18], the system named is H4. Description: Effect on FYVE-RFP+ vesicle intensity per cell in human H4 cells after 2 hrs relative to control. Details: concentration or dose not given beside the values. Put shortly: as §2
The subject of assay [19] is H4. In words: Increase in light chain 3-GFP+ autophagosome vesicle intensity per cell in human H4 cells at 5.2 uM after 24 hrs by high throughput fluorescence microscopy relative to control. Put shortly: as §3
The subject of assay [20] is H4. In words: Increase in light chain 3-GFP+ autophagosome vesicle number per cell in human H4 cells at 5.2 uM after 24 hrs by high throughput fluorescence microscopy relative to control. Summed up: as §3
Assay [21] has as its system H4. Description: Effect on FYVE-RFP+ vesicle intensity per cell in human H4 cells after 8 hrs relative to control. Details: concentration or dose not given beside the values. Summed up:
as §2

The subject of assay [22] is H4. In words: Effect on FYVE-RFP+ vesicle intensity per cell in human H4 cells after 4 hrs relative to control. Details: concentration or dose not given beside the values. Put shortly:
as §2

Turning to `CC(C)[C@@H](O)CC[C@@H](C)[C@H]1CC[C@H]2[C@@H]3CC=C4C[C@@H](O)CC[C@]4(C)[C@H]3CC[C@]12C`, the Activity in the assay with H4 [1] is given as 299.59%; in the assay with H4 [2], 38.02%; in the assay with H4 [3], 220.93%; with H4 [4], 105.76%; in the assay on H4 [5] it was 89.7%; with H4 [6], 648.9%. Further, the Activity with H4 [7] worked out at 106.22%; in the assay on H4 [8], 38.32%; in the assay on H4 [9], 38.51%; with H4 [10] it was 125.06%; in the assay with H4 [11], 108.2%.

For the molecule `COc1ccc(CCCOC(Cn2ccnc2)c2ccc(OC)cc2)cc1` (centres undefined), the Activity in the assay with H4 [1] was found to be 209.11%; in the assay with H4 [3] it was 179.88%; with H4 [6] it was 285.59%; in the assay with H4 [11], 42.96%.

As for `O=S(=O)(c1cccc2c(Cl)cccc12)N1CCCNCC1`, the Activity with H4 [12] is given as 210.65%; with H4 [13] it was 272.31%; in the assay with H4 [14], 82.33%; with H4 [15], 447.81%.

As to `CN(CCc1ccc(Cl)c(Cl)c1)CC(O)COc1ccc(NS(C)(=O)=O)cc1` (centres undefined), the Activity in the assay with H4 [16] amounted to 135.28%; in the assay with H4 [17] it was 192.05%; with H4 [18], 68.06%; with H4 [19], 222.83%; in the assay with H4 [20], 166.24%; in the assay on H4 [4] it was 86.27%. Also, the Activity is listed as 91.75% in the assay with H4 [5]; 96.25% in the assay on H4 [7]; 66.35% with H4 [21]; 95.15% with H4 [10]; 71.97% with H4 [22].

Consider `CC(C)COCC(CN(Cc1ccccc1)c1ccccc1)N1CCCC1` (centres undefined) [BEPRIDIL], for which the Activity is 160.34% in the assay with H4 [1]; 65.27% with H4 [2]; 144.05% in the assay with H4 [3]; 112.64% with H4 [4]; 98.78% in the assay with H4 [5]; 168.39% with H4 [6]. The Activity was determined as 117.59% with H4 [7]; 45.17% with H4 [8]; 35.94% in the assay on H4 [9]; 101.9% in the assay with H4 [10]; 111.92% in the assay on H4 [11].

`CCCC[C@@H](C=O)NC(=O)[C@H](CC(C)C)NC(=O)OCc1ccccc1` [CALPEPTIN]: the Activity in the assay on H4 [12] is listed as 177.07%; in the assay with H4 [2], 58.44%; in the assay with H4 [13], 207.34%; in the assay on H4 [4], 68.3%; with H4 [5] it was 78.67%; in the assay with H4 [14], 128.87%. Besides, the Activity came to 81.62% in the assay on H4 [7]; 232.89% with H4 [15]; 63.28% in the assay with H4 [8]; 61.02% in the assay with H4 [9]; 73.3% in the assay on H4 [10].

With `C=C1[C@@H](C)[C@H]2[C@H](Cc3ccccc3)NC(=O)[C@]23OC(=O)/C=C/[C@H](O)CCC[C@@H](C)C/C=C/[C@H]3[C@@H]1O` [CYTOCHALASIN B], the Activity came to 30.58% in the assay with H4 [16], 247.77% in the assay on H4 [17], 286.43% in the assay on H4 [19] and 208.73% in the assay with H4 [20].

Consider `Fc1ccc(C(c2ccc(F)cc2)N2CCN(C/C=C/c3ccccc3)CC2)cc1` [FLUNARIZINE], for which the Activity is on record as 53.92% with H4 [2]; 104.67% in the assay on H4 [16]; 179.26% in the assay with H4 [17]; 203.66% in the assay with H4 [19]; 155.03% with H4 [20]; 107.1% with H4 [4]. For the same molecule, the Activity worked out at 93.65% in the assay on H4 [5]; 113.6% in the assay on H4 [7]; 44.48% with H4 [8]; 48.6% with H4 [9]; 97.33% with H4 [10].

As for `CC[C@H]1[C@@H]2C=C[C@H]3[C@@H](C[C@H]4/C=C/C(=O)C5=C[C@H](CCCNC(=O)/C=C\C[C@H]34)NC5=O)[C@H]2C[C@H]1C` [IKARUGAMYCIN], the Activity is listed as 50.16% with H4 [16], 107.27% in the assay on H4 [17], 172.85% in the assay with H4 [19] and 75.79% in the assay with H4 [20].

As to `O=C1Nc2ccccc2/C1=C1/Nc2ccccc2C1=O` [INDIRUBIN], the Activity in the assay with H4 [2] turned out to be 73.16%; in the assay on H4 [4] it was 94.5%; with H4 [5], 95.3%; in the assay with H4 [7], 100.5%; in the assay with H4 [8] it was 35.1%; with H4 [9], 59.18%. The molecule further came in with an Activity with H4 [10] of 105.91%.

Turning to `O=c1cc(N2CCOCC2)oc2c(-c3ccccc3)cccc12` [LY-294002], the figures for the Activity in the assay with H4 [2], with H4 [8] and in the assay on H4 [9] were 24.99%, 14.79% and 11.09%, respectively.

Take `C=C[C@H]1CN2CC[C@H]1C[C@H]2[C@H](O)c1ccnc2ccc(OC)cc12` [QUININE]: the Activity with H4 [12] is recorded as 146.94%; with H4 [13], 160.38%; with H4 [18], 70.35%; in the assay with H4 [4], 110.94%; with H4 [5], 99.32%; in the assay on H4 [14] it was 115.16%. Besides, the Activity with H4 [7] amounted to 103.56%; with H4 [15] it was 165.01%; with H4 [21], 60.7%; with H4 [10], 94.35%; with H4 [22] it was 78.03%.

As for `CC(/C=C/C(=O)NO)=C\[C@@H](C)C(=O)c1ccc(N(C)C)cc1` [TRICHOSTATIN], the Activity stood at 40.15% with H4 [16], 864.85% with H4 [17], 1649.69% with H4 [19] and 636.52% in the assay with H4 [20].

`COc1ccc(CCN(C)CCC[C@](C#N)(c2ccc(OC)c(OC)c2)C(C)C)cc1OC` [VERAPAMIL]: the Activity was 132.44% in the assay on H4 [16]; 200.63% in the assay with H4 [17]; 238.6% in the assay on H4 [19]; 168.55% in the assay on H4 [20]; 114.92% with H4 [4]; 97.84% in the assay on H4 [5]. Besides, the values for the Activity in the assay with H4 [7] and in the assay on H4 [10] were 94.39% and 103.33%, respectively.
